From ChEMBL document CHEMBL4689842, “EUbOPEN Chemogenomics Library wave 1” (2021)

Test system: U2OS
Assay: Multiplex assay against U2OS
Type: toxicity, cell-based
Settings: human
Summary of the method: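 Tubulin, mitochondrial-mass and membrane-permeability phenotypes are per cents of healthy-nucleus cells. Cells were gated by CellPathfinder machine learning into Hoechst high-intensity objects or normal cells, normal cells into healthy, pyknosed or fragmented nuclei, and pyknosed cells into mitotic or apoptotic. Before that, live cells stained at seeding with Hoechst33342, BioTracker Green Microtubule Cytoskeleton Dye, MitoTracker Red and Annexin V Alexa Fluor 680 were imaged on a CQ1 microscope at 37°C and 5% CO2 after compound addition.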

[1] = 12 h, 1 µM, compound concentration 1 uM, replicate 1
[2] = 12 h, 1 µM, compound concentration 1 uM, replicate 2
[3] = 12 h, 10 µM, compound concentration 10 uM, replicate 1
[4] = 12 h, 10 µM, compound concentration 10 uM, replicate 2
[5] = 24 h, 1 µM, compound concentration 1 uM, replicate 1
[6] = 24 h, 1 µM, compound concentration 1 uM, replicate 2
[7] = 24 h, 10 µM, compound concentration 10 uM, replicate 1
[8] = 24 h, 10 µM, compound concentration 10 uM, replicate 2
[9] = 48 h, 1 µM, compound concentration 1 uM, replicate 1
[10] = 48 h, 1 µM, compound concentration 1 uM, replicate 2
[11] = 48 h, 10 µM, compound concentration 10 uM, replicate 1
[12] = 48 h, 10 µM, compound concentration 10 uM, replicate 2

CN(C)C(=O)C(CCN1CCC(O)(c2ccc(Cl)cc2)CC1)(c1ccccc1)c1ccccc1.Cl [LOPERAMIDE HYDROCHLORIDE]
Population Apoptotic (%) [1]: 37% | Population Fragmented Nuclei (%) [1]: 11% | Population Healthy Nuclei (%) [1]: 69% | Population Hoechst High Intensity Objects (%) [1]: 4% | Population Membrane Permeable-Phenotype (%) [1]: 5% | Population Mitochondria Different-Phenotype (%) [1]: 82% | Population Mitotic Cells (%) [1]: 62% | Population Normal (%) [1]: 95% | Population Pyknosed Nuclei (%) [1]: 19% | Population Tubulin-Different-Phenotype (%) [1]: 87% | Total Cell Count [1]: 181 | Population Apoptotic (%) [2]: 25% | Population Fragmented Nuclei (%) [2]: 5% | Population Healthy Nuclei (%) [2]: 88% | Population Hoechst High Intensity Objects (%) [2]: 7% | Population Membrane Permeable-Phenotype (%) [2]: 11% | Population Mitochondria Different-Phenotype (%) [2]: 90% | Population Mitotic Cells (%) [2]: 75% | Population Normal (%) [2]: 92% | Population Pyknosed Nuclei (%) [2]: 6% | Population Tubulin-Different-Phenotype (%) [2]: 65% | Total Cell Count [2]: 55 | Population Apoptotic (%) [3]: 66% | Population Fragmented Nuclei (%) [3]: 16% | Population Healthy Nuclei (%) [3]: 42% | Population Hoechst High Intensity Objects (%) [3]: 5% | Population Membrane Permeable-Phenotype (%) [3]: 77% | Population Mitotic Cells (%) [3]: 33% | Population Normal (%) [3]: 95% | Population Pyknosed Nuclei (%) [3]: 40% | Total Cell Count [3]: 129 | Population Apoptotic (%) [4]: 82% | Population Fragmented Nuclei (%) [4]: 8% | Population Healthy Nuclei (%) [4]: 48% | Population Hoechst High Intensity Objects (%) [4]: 6% | Population Membrane Permeable-Phenotype (%) [4]: 94% | Population Mitochondria Different-Phenotype (%) [4]: 100% | Population Mitotic Cells (%) [4]: 17% | Population Normal (%) [4]: 93% | Population Pyknosed Nuclei (%) [4]: 43% | Population Tubulin-Different-Phenotype (%) [4]: 100% | Total Cell Count [4]: 64 | Population Apoptotic (%) [5]: 60% | Population Fragmented Nuclei (%) [5]: 10% | Population Healthy Nuclei (%) [5]: 74% | Population Hoechst High Intensity Objects (%) [5]: 5% | Population Membrane Permeable-Phenotype (%) [5]: 6% | Population Mitochondria Different-Phenotype (%) [5]: 84% | Population Mitotic Cells (%) [5]: 40% | Population Normal (%) [5]: 94% | Population Pyknosed Nuclei (%) [5]: 14% | Population Tubulin-Different-Phenotype (%) [5]: 75% | Total Cell Count [5]: 222 | Population Apoptotic (%) [6]: 53% | Population Fragmented Nuclei (%) [6]: 5% | Population Healthy Nuclei (%) [6]: 71% | Population Hoechst High Intensity Objects (%) [6]: 4% | Population Membrane Permeable-Phenotype (%) [6]: 16% | Population Mitochondria Different-Phenotype (%) [6]: 89% | Population Mitotic Cells (%) [6]: 46% | Population Normal (%) [6]: 95% | Population Pyknosed Nuclei (%) [6]: 22% | Population Tubulin-Different-Phenotype (%) [6]: 62% | Total Cell Count [6]: 68 | Population Apoptotic (%) [7]: 92% | Population Fragmented Nuclei (%) [7]: 23% | Population Healthy Nuclei (%) [7]: 18% | Population Hoechst High Intensity Objects (%) [7]: 4% | Population Membrane Permeable-Phenotype (%) [7]: 92% | Population Mitochondria Different-Phenotype (%) [7]: 100% | Population Mitotic Cells (%) [7]: 7% | Population Normal (%) [7]: 95% | Population Pyknosed Nuclei (%) [7]: 57% | Population Tubulin-Different-Phenotype (%) [7]: 100% | Total Cell Count [7]: 146 | Population Apoptotic (%) [8]: 98% | Population Fragmented Nuclei (%) [8]: 10% | Population Healthy Nuclei (%) [8]: 26% | Population Hoechst High Intensity Objects (%) [8]: 10% | Population Membrane Permeable-Phenotype (%) [8]: 86% | Population Mitochondria Different-Phenotype (%) [8]: 95% | Population Mitotic Cells (%) [8]: 1% | Population Normal (%) [8]: 89% | Population Pyknosed Nuclei (%) [8]: 62% | Population Tubulin-Different-Phenotype (%) [8]: 95% | Total Cell Count [8]: 70 | Population Apoptotic (%) [9]: 60% | Population Fragmented Nuclei (%) [9]: 6% | Population Healthy Nuclei (%) [9]: 78% | Population Hoechst High Intensity Objects (%) [9]: 6% | Population Mitochondria Different-Phenotype (%) [9]: 72% | Population Mitotic Cells (%) [9]: 40% | Population Normal (%) [9]: 93% | Population Pyknosed Nuclei (%) [9]: 15% | Population Tubulin-Different-Phenotype (%) [9]: 59% | Total Cell Count [9]: 345 | Population Apoptotic (%) [10]: 61% | Population Fragmented Nuclei (%) [10]: 7% | Population Healthy Nuclei (%) [10]: 68% | Population Hoechst High Intensity Objects (%) [10]: 3% | Population Membrane Permeable-Phenotype (%) [10]: 8% | Population Mitochondria Different-Phenotype (%) [10]: 65% | Population Mitotic Cells (%) [10]: 38% | Population Normal (%) [10]: 96% | Population Pyknosed Nuclei (%) [10]: 23% | Population Tubulin-Different-Phenotype (%) [10]: 47% | Total Cell Count [10]: 118 | Population Apoptotic (%) [11]: 98% | Population Fragmented Nuclei (%) [11]: 33% | Population Healthy Nuclei (%) [11]: 5% | Population Hoechst High Intensity Objects (%) [11]: 9% | Population Membrane Permeable-Phenotype (%) [11]: 100% | Population Mitochondria Different-Phenotype (%) [11]: 100% | Population Mitotic Cells (%) [11]: 1% | Population Normal (%) [11]: 90% | Population Pyknosed Nuclei (%) [11]: 61% | Population Tubulin-Different-Phenotype (%) [11]: 100% | Total Cell Count [11]: 177 | Population Apoptotic (%) [12]: 100% | Population Fragmented Nuclei (%) [12]: 21% | Population Healthy Nuclei (%) [12]: 30% | Population Hoechst High Intensity Objects (%) [12]: 21% | Population Membrane Permeable-Phenotype (%) [12]: 95% | Population Mitotic Cells (%) [12]: 0% | Population Normal (%) [12]: 78% | Population Pyknosed Nuclei (%) [12]: 48% | Total Cell Count [12]: 92
